Source: ChEMBL document CHEMBL1124368 (J Med Chem, 1989)

What was measured:
Dihydrofolate reductase = biological target: T1, Dihydrofolate reductase (Rattus norvegicus, UniProt Q920D2); test: In vitro inhibitory concentration against rat liver dihydrofolate reductase(DHFR); conditions: read-out: I50
T1 sequence (Q920D2 whole entry): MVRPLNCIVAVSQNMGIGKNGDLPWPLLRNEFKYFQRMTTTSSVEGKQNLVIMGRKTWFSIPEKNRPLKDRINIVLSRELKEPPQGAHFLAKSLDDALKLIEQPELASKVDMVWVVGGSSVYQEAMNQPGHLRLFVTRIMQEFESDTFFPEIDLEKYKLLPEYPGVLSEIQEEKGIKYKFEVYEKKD
Outline: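 Partially purified rat liver DHFR, prepared by the Bertino and Fischer method, assayed spectrophotometrically at 340 nm. I50 is the final inhibitor concentration that cuts the reaction rate to 50% of the uninhibited rate. […] Inhibitors were dissolved in 0.1 M HCl or 95% ethanol.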

Mus musculus [1] = test: Ratio of tumor volume of test(T) animals compared to control(C) animals x 100 T/C(%)] at a dose of 12.50 mg/kg/day; type: functional
Outline: (§1)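 M5076 reticulum cell sarcoma: 10⁶ cells implanted im into the left leg of female BDF₁ mice (groups of five) on day 0. Treatment was ip, daily on days 1–17, in 10–20% DMSO in arachis oil. T/C% is treated tumor volume over control tumor volume × 100.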

Mus musculus [2] = test: Ratio of tumor volume of test(T) animals compared to control(C) animals x 100 T/C(%)] at a dose of 25 mg/kg/day; type: functional; outline: as §1
Mus musculus [3] = test: Ratio of tumor volume of test(T) animals compared to control(C) animals x 100 T/C(%)] at a dose of 3.125 mg/kg/day; type: functional; outline: as §1
Mus musculus [4] = test: Ratio of tumor volume of test(T) animals compared to control(C) animals x 100 T/C(%)] at a dose of 6.25 mg/kg/day; type: functional; outline: as §1
Mus musculus [5] = test: Tumor volume in 16 days after tumor implantation at a dose of 3.125 mg/kg/day of compound; type: functional
Outline: (§2)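 10⁶ M5076 reticulum cell sarcoma cells were injected im into the left leg of female BDF₁ mice, five per group, on day 0. Compound in 10–20% DMSO/arachis oil was dosed ip daily on days 1–17. Tumor volumes (mm³) were recorded on days 12, 16, 20 and 24 after implantation, with NM marking a tumor that could not be measured.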

Mus musculus [6] = test: Tumor volume in 20 days after tumor implantation at a dose of 3.125 mg/kg/day; type: functional; outline: as §2
Mus musculus [7] = test: Tumor volume in 20 days after tumor implantation at a dose of 6.25 mg/kg/day of compound; type: functional; outline: as §2
Mus musculus [8] = test: Tumor volume in 24 days after tumor implantation at a dose of 12.5 mg/kg/day; type: functional; outline: as §2
Mus musculus [9] = test: Tumor volume in 24 days after tumor implantation at a dose of 3.125 mg/kg/day; type: functional; outline: as §2
Mus musculus [10] = test: Tumor volume in 24 days after tumor implantation at a dose of 6.25 mg/kg/day; type: functional; outline: as §2
Mus musculus [11] = test: Mean of weight gain from day 0 to day 24 at a dose of 12.5 mg/kg/day of compound; type: functional; parameters: unit not given here
Outline: (§3)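 M5076 reticulum cell sarcoma: 10⁶ cells implanted im into the left leg of female BDF₁ mice (groups of five) on day 0. Drug in 10–20% DMSO in arachis oil was given ip daily on days 1–17. Weight change is the mean weight gain from day 0 to day 24.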

Mus musculus [12] = test: Mean of weight gain from day 0 to day 24 at a dose of 25 mg/kg/day of compound; type: functional; parameters: unit not given here; outline: as §3
Mus musculus [13] = test: Mean of weight gain from day 0 to day 24 at a dose of 3.125 mg/kg/day of compound; type: functional; parameters: unit not given here; outline: as §3
Mus musculus [14] = test: Mean of weight gain from day 0 to day 24 at a dose of 6.25 mg/kg/day; type: functional; parameters: unit not given here; outline: as §3
Mus musculus [15] = test: Tumor volume in 16 days after tumor implantation at a dose of 50 mg/kg/day of compound; NM=Tumor not measurable; type: functional, organism-based; outline: as §2
Mus musculus [16] = test: Tumor volume in 24 days after tumor implantation at a dose of 25 mg/kg/day of compound; type: functional; outline: as §2
Mus musculus [17] = test: Number of survivors versus treated on day 24 at a dose of 12.5 mg/kg/day of compound; Tumor not measurable; type: functional, organism-based
Mus musculus [18] = test: Number of survivors versus treated on day 24 at a dose of 6.25 mg/kg/day of compound; Tumor not measurable; type: functional, organism-based
Mus musculus [19] = test: Tumor volume in 20 days after tumor implantation at a dose of 3.125 mg/kg/day of compound; NM=tumor not measureable; type: functional, organism-based; outline: as §2
Mus musculus [20] = test: Tumor volume in 24 days after tumor implantation at a dose of 3.125 mg/kg/day of compound; NM=tumor not measureable; type: functional, organism-based; outline: as §2
Mus musculus [21] = test: Tumor volume in 12 days after tumor implantation at a dose of 3.125 mg/kg/day of compound; NM=tumor not measureable.; type: functional, organism-based; outline: as §2
Mus musculus [22] = test: Tumor volume in 16 days after tumor implantation at a dose of 3.125 mg/kg/day of compound; NM=tumor not measureable; type: functional, organism-based; outline: as §2
Mus musculus [23] = test: Ratio of tumor volume of test(T) animals compared to control(C) animals x 100 T/C(%)] at a dose of 3.125 mg/kg/day of compound; maximal activity for this system.; type: organism-based; conditions: in vivo; outline: as §1
Mus musculus [24] = test: Number of survivors versus treated on day 24 at a dose of 12.5 mg/kg/day of compound; none of them survived(0/5); type: functional
Mus musculus [25] = test: Number of survivors versus treated on day 24 at a dose of 6.25 mg/kg/day of compound; none of them survived(0/5); type: functional
Mus musculus [26] = test: Mean of weight gain from day 0 to day 24 at a dose of 3.125 mg/kg/day of compound (maximum activity noticed); type: functional; outline: as §3
Mus musculus [27] = test: Number of survivors treated on day 24 at a dose of 25 mg/kg/day of compound expressed as ratio of (test/control); none of them survived(0/5); type: functional

## CCc1nc(N)nc(N)c1-c1ccc(NCc2ccc(OC)cc2)c([N+](=O)[O-])c1
Dihydrofolate reductase
  IC50: 0.02 µM
Mus musculus [1]
  Antitumor activity: 21%
Mus musculus [2]
  Antitumor activity: <8%
Mus musculus [3]
  Antitumor activity: 50%
Mus musculus [4]
  Antitumor activity: 30%
Mus musculus [5]
  Tumor volume: 306 mm**3
Mus musculus [6]
  Tumor volume: 831 mm**3
Mus musculus [7]
  Tumor volume: 416 mm**3
Mus musculus [8]
  Tumor volume: 636 mm**3
Mus musculus [9]
  Tumor volume: 1482 mm**3
Mus musculus [10]
  Tumor volume: 875 mm**3
Mus musculus [11]
  Weight change: 2.3
Mus musculus [12]
  Weight change: 0.2
Mus musculus [13]
  Weight change: 4.1
Mus musculus [14]
  Weight change: 3.6

## CCc1nc(N)nc(N)c1-c1ccc(NC)c([N+](=O)[O-])c1
Mus musculus [1]
  Antitumor activity: 20%
Mus musculus [2]
  Antitumor activity: 10%
Mus musculus [3]
  Antitumor activity: 61%
Mus musculus [4]
  Antitumor activity: 35%
Mus musculus [15]
  Tumor volume: Not measurable
Mus musculus [6]
  Tumor volume: 822 mm**3
Mus musculus [7]
  Tumor volume: 640 mm**3
Mus musculus [8]
  Tumor volume: 462 mm**3
Mus musculus [16]
  Tumor volume: 220 mm**3
Mus musculus [9]
  Tumor volume: 1407 mm**3
Mus musculus [10]
  Tumor volume: 805 mm**3
Mus musculus [11]
  Weight change: 2.1
Mus musculus [12]
  Weight change: 2.1
Mus musculus [13]
  Weight change: 4.3
Mus musculus [14]
  Weight change: 3.3

## CCc1nc(N)nc(N)c1-c1ccc(N(C)C)c(N)c1
Dihydrofolate reductase
  IC50: 67 µM

## CCc1nc(N)nc(N)c1-c1ccc(N2CCCC2)c([N+](=O)[O-])c1
Dihydrofolate reductase
  IC50: 1.7 µM

## CCc1nc(N)nc(N)c1-c1ccc(N(CC)Cc2ccccc2)c([N+](=O)[O-])c1
Mus musculus [1]
  Antitumor activity: 12%
Mus musculus [2]
  Antitumor activity: <8%
Mus musculus [3]
  Antitumor activity: 50%
Mus musculus [4]
  Antitumor activity: 31%
Mus musculus [17]
  Survivors: Not measurable
Mus musculus [18]
  Survivors: Not measurable
Mus musculus [6]
  Tumor volume: 698 mm**3
Mus musculus [7]
  Tumor volume: 492 mm**3
Mus musculus [8]
  Tumor volume: 316 mm**3
Mus musculus [9]
  Tumor volume: 1375 mm**3
Mus musculus [10]
  Tumor volume: 854 mm**3
Mus musculus [11]
  Weight change: 1.1
Mus musculus [12]
  Weight change: 0.8
Mus musculus [13]
  Weight change: 2.3
Mus musculus [14]
  Weight change: 1.6

## CCc1nc(N)nc(N)c1-c1ccc(Cl)c([N+](=O)[O-])c1
Dihydrofolate reductase
  IC50: 0.08 µM

## CCc1nc(N)nc(N)c1-c1ccc(N(C)Cc2ccccc2)c(N)c1
Dihydrofolate reductase
  IC50: 0.1 µM

## CCc1nc(N)nc(N)c1-c1ccc(N2CCNCC2)c([N+](=O)[O-])c1
Dihydrofolate reductase
  IC50: 3.1 µM

## CCc1nc(N)nc(N)c1-c1ccc(N2CCN(C)CC2)c([N+](=O)[O-])c1
Dihydrofolate reductase
  IC50: 3.9 µM

## CCc1nc(N)nc(N)c1-c1ccc(N(C)C2CCCCC2)c(N)c1
Dihydrofolate reductase
  IC50: 8.5 µM

## CCc1nc(N)nc(N)c1-c1ccc(N(CC)Cc2ccccc2)c(N)c1
Dihydrofolate reductase
  IC50: 4 µM

## CCc1nc(N)nc(N)c1-c1ccc(N2CCNCC2)c(N)c1
Dihydrofolate reductase
  IC50: > 25 µM

## Cc1nc(N)nc(N)c1-c1ccc(Cl)c(Cl)c1 [METOPRINE]
Mus musculus [19]
  Tumor volume: Not measurable
Mus musculus [20]
  Tumor volume: Not measurable
Mus musculus [21]
  Tumor volume: Not measurable
Mus musculus [22]
  Tumor volume: Not measurable
Mus musculus [23]
  T/C: < 8%
Mus musculus [24]
  Survivors: 0
Mus musculus [25]
  Survivors: 0
Mus musculus [26]
  Weight change: 4.9
Mus musculus [27]
  Survivors: 0
